Screening data deposited in PubChem by The Scripps Research Institute Molecular Screening Center.
EBNA-1 inh – EBNA-1 DNA-binding inhibitors, primary screen, biochemical, fluorescence polarization | inhibition, % at 14.8 µM | AID 1950, 2009 | 300,000 compounds, 0.34% hits; in the data active = inhibition above about 28%
ZTA DNA inh – blocks Epstein-Barr virus ZTA, an EBNA-1 counter-screen; ZTA-DNA binding, fluorescence polarization; inhibition, % at 11 µM; 320,000 compounds, 0.15% hits; in the data active = inhibition above about 33%
Target sequence (P03206 whole entry, looked up): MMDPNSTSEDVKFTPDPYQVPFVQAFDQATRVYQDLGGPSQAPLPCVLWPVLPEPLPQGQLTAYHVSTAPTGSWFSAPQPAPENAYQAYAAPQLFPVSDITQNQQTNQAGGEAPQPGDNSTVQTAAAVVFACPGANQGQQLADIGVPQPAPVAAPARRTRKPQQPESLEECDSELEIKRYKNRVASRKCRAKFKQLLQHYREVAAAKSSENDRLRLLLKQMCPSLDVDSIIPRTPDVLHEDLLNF
NS3 helicase inh – inhibitors of HCV NS3 helicase, primary screen, biochemical, Cy5 molecular beacon fluorescence; NS3 helicase DNA unwinding; 290,000 compounds, 0.56% hits; inhibition, % at 10.9 µM;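 active = inhibition above the mean of all tested compounds plus 3 SD, set per campaign, cut at about 35% in these data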
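Measured by: Cy5 fluorescence, 0 and 60 min reads / Assay system: NS3 helicase fragment of HCV / Control set: low DMSO, high thioflavine S at 110 µM / Times: 1 h reaction at 25 °C, ATP-initiated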
HCV core dimer – inhibitors of HCV core protein dimerization, primary screen, biochemical, TR-FRET, high-throughput. TR-FRET GST/Flag-core106 dimerization, 1536-well. inhibition, % at 5 µM. 300,000 compounds, 0.33% hits. AID 1899, 2009;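 active = inhibition above the mean of all tested compounds plus 3 SD, set per screening campaign, cut at about 45% in these data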
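Assay system – GST-tagged and Flag-tagged HCV core protein residues 1-106 · Quantity – core106 proteins, GST 13.5 nM and Flag 17 nM · Benchmarks – unlabelled core106 and no-GST-core106 wells · Read-out basis – percent inhibition of core106 dimerization signal · Detection – time-resolved FRET, ex 340 nm, em 617 and 671 nm · Schedule – 4 h at 22.5 °C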
NS3 hel confirm – HCV NS3 helicase inhibitors, retest, confirmation, biochemical, Cy5 molecular beacon fluorescence, triplicate | shares compounds with NS3 helicase inh | NS3 helicase DNA unwinding | inhibition, % at 10.9 µM | 1,600 compounds, 31% hits;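 active = inhibition above the mean of all tested compounds plus 3 SD, cutoff set per campaign, cut at about 36% in these data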
DNA FID counter – compounds displacing fluorescent DNA intercalator, artefact control for HCV NS3 helicase inhibitor project, biochemical, FID fluorescence, triplicate; shares compounds with NS3 helicase inh; 1,600 compounds, 4% hits; inhibition, % at 7.9 µM; DNA fluorescent intercalator displacement; AID 1945, 2009; in the data active = inhibition above about 37%;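 note: higher means more displacement of ethidium bromide from the DNA hairpin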
DNA FID DR – compounds displacing fluorescent intercalator from DNA, dose response, counter-screen for HCV NS3 helicase inhibitor project, biochemical, fluorescence. 120 tested, under 10 active. fluorescent intercalator displacement from DNA. AID 2172, 2009. shares compounds with NS3 helicase inh. IC50, µM; call rule not given here
Large screens that a line does not name were inactive (follow-up assays come after a bar, where shown). Sampled rows, rich in hits. Any-hit rate of the full collection: about 1.2%.

CCOc1ccc(NC(=O)c2cc3cc4ccc(C)cc4nc3o2)cc1	NS3 helicase inh 47 | NS3 hel confirm inactive | DNA FID counter inactive
O=S(=O)([N-]c1nc2ccccc2nc1-n1cc[n+](Cc2ccccc2)c1)c1ccc(Cl)cc1	NS3 helicase inh 37 | NS3 hel confirm inactive | DNA FID counter inactive
Cc1ccc(C2CC(=O)N3CN(c4ccc(Br)cc4)CSC3=C2C#N)o1 (stereo not drawn)	NS3 helicase inh 37, HCV core dimer 48 | NS3 hel confirm 72 | DNA FID counter inactive | DNA FID DR inactive
COc1ccc(NC(=O)CC2C(=O)N(c3ccc(OC)cc3)C(=O)N2C(C)C)cc1 (stereo not drawn)	NS3 helicase inh 46 | NS3 hel confirm inactive | DNA FID counter inactive
O=C(NC(=S)NNC(=O)c1ccco1)c1ccc(Br)cc1	none
Cc1cc(=O)[nH]c(-c2ccc(Cl)cc2)n1	none
COc1ccc(/C=N\NC(=O)c2ccccc2F)cc1COc1ccc(F)cc1F	none
CCc1nnc(NS(=O)(=O)c2ccc(NC(=S)NC(=O)c3ccc(OC)c(OC)c3)cc2)s1	none
CCOC(=O)c1cc2c(=O)n3ccccc3nc2n(Cc2ccco2)c1=NC(=O)c1ccc(OC)cc1OC	NS3 helicase inh 51 | NS3 hel confirm inactive | DNA FID counter inactive
CCN(CC)C(=O)c1ccc(NS(=O)(=O)c2ccc3[nH]c(=O)[nH]c3c2)cc1	none (no result: EBNA-1 inh, ZTA DNA inh, HCV core dimer)
CN(C)N1C(=O)CC(NNC(=O)c2ccncc2)C1=O (stereo not drawn)	none
CN(C)c1cccc2c(S(=O)(=O)N3CCCC3)cccc12	NS3 helicase inh 36 | NS3 hel confirm inactive | DNA FID counter inactive
O=C(NC(=S)Nc1ccc(-c2ccc(CO)o2)cc1)c1cccs1	NS3 helicase inh 37, HCV core dimer 51 | NS3 hel confirm 40 | DNA FID counter inactive
COc1cccc(C2CC(=O)N3CN(c4ccccc4F)CSC3=C2C#N)c1 (stereo not drawn)	none
CCCC(C(=O)O)N1C(=O)/C(=C/c2cccn2C)SC1=S (stereo not drawn)	NS3 helicase inh 36 | NS3 hel confirm 39 | DNA FID counter inactive
COc1cc(/C=C/[N+](=O)[O-])ccc1OCc1cccc(C(=O)O)c1	NS3 helicase inh 36 (no result: EBNA-1 inh, ZTA DNA inh, HCV core dimer) | NS3 hel confirm 69 | DNA FID counter inactive
Cc1ccc(NC(=O)CCN2C(=O)c3cccc4cccc(c34)C2=O)cc1	none
COCCn1c(Cc2ccccc2)nnc1SC(C)C(=O)NC1CC1 (stereo not drawn)	none (no result: EBNA-1 inh, NS3 helicase inh, HCV core dimer)
CC(C)CC[n+]1ccn(-c2nc3ccccc3nc2[N-]S(=O)(=O)c2ccccc2)c1	none
CCc1ccc(/C=C2\Oc3cc(OC(=O)N4CCOCC4)ccc3C2=O)cc1	NS3 helicase inh 47 | NS3 hel confirm inactive | DNA FID counter inactive
O=C(Cn1cc(C(=O)COc2ccccc2)c2ccccc21)NCc1ccco1	NS3 helicase inh 44 | NS3 hel confirm inactive | DNA FID counter inactive
Cc1ccccc1NC(=O)c1sc2nc3c(c(-c4ccco4)c2c1N)CCCC3	NS3 helicase inh 44 | NS3 hel confirm inactive | DNA FID counter inactive
COc1ccc(C2C3=C(CCCC3=O)N(CC(=O)O)C3=C2C(=O)CCC3)cc1Cl	none
COc1ccc(CCC(=O)Nc2cc(S(=O)(=O)N3CCOCC3)ccc2OC(C)C)cc1	none (no result: EBNA-1 inh, NS3 helicase inh, HCV core dimer)
Cn1cc(C=C2C(=O)CC(C)(C)CC2=O)c2ccccc21	NS3 helicase inh 38 | NS3 hel confirm inactive | DNA FID counter inactive
CCc1ccc(NC(=O)Cc2c(C(=O)O)n(C)c3ccccc23)cc1	NS3 helicase inh 37 | NS3 hel confirm 52 | DNA FID counter inactive
COc1ccc(NS(=O)(=O)c2cccc(C(=O)NNC(=O)c3ccc(Br)o3)c2)cc1	none (no result: NS3 helicase inh)
CC(C)C(C(=O)O)N1C(=O)/C(=C/C=C/c2ccco2)SC1=S (stereo not drawn)	EBNA-1 inh 42, ZTA DNA inh 99, NS3 helicase inh 44, HCV core dimer 57 | NS3 hel confirm 78 | DNA FID counter inactive
CC1CCCC(NC(=O)NC(=O)COC(=O)c2ccc(O)cc2O)C1C (stereo not drawn)	none (no result: EBNA-1 inh, NS3 helicase inh, HCV core dimer)
CCc1nnc(NC(=O)c2cc(-c3ccco3)nc3ccccc23)s1	NS3 helicase inh 38, HCV core dimer 73 | NS3 hel confirm inactive | DNA FID counter inactive
COc1ccc(Nc2nc(=O)c3cc([N+](=O)[O-])ccc3s2)cc1	none (no result: EBNA-1 inh, ZTA DNA inh, HCV core dimer)
O=C(c1cccs1)c1c[nH]cc1-c1ccccc1	none (no result: NS3 helicase inh)
Cc1cc(C)c2nc(-c3cccc(Cl)c3)c(C)c(C(=O)N3CCOCC3)c2c1	none
Cc1ccc(C(=O)/C=C/c2cc(Br)cc(Br)c2O)o1	NS3 helicase inh 37 | NS3 hel confirm 48 | DNA FID counter inactive | DNA FID DR inactive
CCCCc1nc2sc3c(SCCN(C)C)ncnc3c2c2c1CCC2	none
COc1ccc(Cl)cc1S(=O)(=O)N(C)CC(=O)N1CCOCC1	none
O=C1CC2(CCN(C(=O)c3ccccc3[N+](=O)[O-])CC2)Oc2ccccc21	none (no result: NS3 helicase inh)
COc1ccc(N2CCN(S(=O)(=O)CCNC(=O)c3ccc(Br)o3)CC2)cc1	none
CCOc1ccccc1N1C(=O)CC(Nc2ccc(N3CCOCC3)cc2)C1=O (stereo not drawn)	NS3 helicase inh 42 | NS3 hel confirm inactive | DNA FID counter inactive
COc1ccc(C2C(C#N)=C(N)Oc3cc4c(cc32)OCO4)cc1 (stereo not drawn)	NS3 helicase inh 40 | NS3 hel confirm inactive | DNA FID counter inactive
O=C(COC(=O)c1ccc(S(=O)(=O)N2CCCC2)cc1)NCc1ccco1	none
CCCCn1c(N)c(NCCC(C)C)c(=O)[nH]c1=O	NS3 helicase inh 45 | NS3 hel confirm inactive | DNA FID counter inactive
Cc1ccc(NC(=O)CC2SC(=O)NC2=O)cc1 (stereo not drawn)	NS3 helicase inh 47 | NS3 hel confirm inactive | DNA FID counter inactive
CCc1ccccc1NC(=O)COc1cccc2ccc(C)nc12	none
Cc1cc(C)c(C(=O)N2CCCC(CNC(=O)C3(c4ccc(Cl)cc4)CC3)C2)c(=O)[nH]1 (stereo not drawn)	none
CN(Cc1ccc(Cl)s1)C(=O)CSc1nnc(C2CC2)n1C1CC1	none (no result: EBNA-1 inh, NS3 helicase inh, HCV core dimer)
CC(=O)c1cc2c(ccc3ccccc32)oc1=O	none (no result: EBNA-1 inh, ZTA DNA inh, HCV core dimer)
COc1ccc(/C=C2\Oc3cc(OC(=O)N4CCOCC4)ccc3C2=O)cc1	none
CC(=O)Nc1ccc(NC2CCCCC2NS(=O)(=O)c2ccccc2)cc1 (stereo not drawn)	none
Cc1ccc(NC(=O)c2ccc3nccnc3c2)c(C)c1	none
Cc1ccc(NC(=O)/C(C#N)=C/c2cn(CC(=O)NCc3ccco3)c3ccccc23)cc1C	none
O=C(O)c1cc2nc(-c3cccs3)cc(C(F)(F)F)n2n1	NS3 helicase inh 39 | NS3 hel confirm inactive | DNA FID counter inactive
